Laboratory results as given in ChEMBL document CHEMBL1143945, “N-phenethyl and N-naphthylmethyl isatins and analogues as in vitro cytotoxic agents” (Bioorg Med Chem, 2008).

What was measured:
U-937 = assay: Cytotoxicity against human U937 cells; format: functional, cell-based
Method in brief: (§1)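 ATCC lines kept in RPMI-1640 with 2 mM L-glutamine, sodium bicarbonate, 5% FCS at 37 °C, 5% CO2. Adherent cells trypsinized, and viable cells counted by Trypan blue on a hemocytometer before seeding. MTS (CellTiter 96 AQueous One) metabolic read-out. IC50 is 50% inhibition of metabolic activity from sigmoidal dose-response curves. Triplicates in at least two independent experiments.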

MDA-MB-231 = assay: Cytotoxicity against human MDA-MB-231 cells; format: functional, cell-based; method in brief: as §1
HCT-116 = assay: Cytotoxicity against human HCT116 cells; format: functional, cell-based; method in brief: as §1
[1] = Inhibition of bovine neuronal tubulin polymerization for 60 mins; parameters: species or system Bos taurus
Method in brief: (§2)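 Purified bovine neuronal tubulin reaction mix from a commercial kit, run per the manufacturer. Compound or DMSO vehicle is added at varying concentrations. Polymerization is followed kinetically at 37 °C for 1 h by fluorescence, excitation 360 ± 10 nm and emission 440 ± 10 nm. IC50 is read at the 20 or 60 min time point. Duplicates in one experiment.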

MCF7 = assay: Cytotoxicity against human MCF7 cells; format: functional, cell-based; method in brief: as §1
[2] = Inhibition of bovine neuronal tubulin polymerization for 20 mins; parameters: species or system Bos taurus; method in brief: as §2
A-375 = assay: Cytotoxicity against human A375 cells; format: functional, cell-based; method in brief: as §1
PC-3 = assay: Cytotoxicity against human PC3 cells; format: functional, cell-based; method in brief: as §1
Jurkat = assay: Cytotoxicity against human Jurkat cells; format: functional, cell-based; method in brief: as §1

O=C(CN1C(=O)C(=O)c2cc(Br)cc(Br)c21)c1ccc(Br)cc1
IC50 (U-937): 9180 nM

O=C(CN1C(=O)C(=O)c2cc(Br)cc(Br)c21)c1cccc(Br)c1
IC50 (U-937): 6360 nM

O=C1C(=O)N(Cc2ccc3ccccc3c2)c2c(Br)cc(Br)cc21
IC50 (MDA-MB-231): 2560 nM
IC50 (U-937): 740 nM
IC50 (HCT-116): 1510 nM
IC50 [1]: 6470 nM
IC50 (MCF7): 3500 nM
IC50 [2]: 2870 nM
IC50 (A-375): 6560 nM
IC50 (PC-3): 2290 nM
IC50 (Jurkat): 410 nM

COc1ccc(CCN2C(=O)C(=O)c3cc(Br)cc(Br)c32)cc1
IC50 (MDA-MB-231): 4510 nM
IC50 (U-937): 2350 nM
IC50 (Jurkat): 2660 nM

O=C(CN1C(=O)C(=O)c2cc(Br)cc(Br)c21)c1ccccc1
IC50 (U-937): 9970 nM

O=C1C(=O)N(CCc2ccccc2)c2c(Br)cc(Br)cc21
IC50 (MDA-MB-231): 4350 nM
IC50 (U-937): 780 nM
IC50 [1]: 6600 nM
IC50 [2]: 4040 nM
IC50 (Jurkat): 1520 nM

O=C1C(=O)N(CCc2ccc(Br)cc2)c2c(Br)cc(Br)cc21
IC50 (MDA-MB-231): 2010 nM
IC50 (U-937): 880 nM
IC50 (HCT-116): 1620 nM
IC50 (MCF7): 6020 nM
IC50 (A-375): 4340 nM
IC50 (PC-3): 2210 nM
IC50 (Jurkat): 1150 nM

COc1cccc(CCN2C(=O)C(=O)c3cc(Br)cc(Br)c32)c1
IC50 (MDA-MB-231): 5240 nM
IC50 (U-937): 1070 nM
IC50 (Jurkat): 2000 nM

O=C1C(=O)N(CCc2cccc(Br)c2)c2c(Br)cc(Br)cc21
IC50 (MDA-MB-231): 2720 nM
IC50 (U-937): 780 nM
IC50 (HCT-116): 1410 nM
IC50 (MCF7): 4040 nM
IC50 (A-375): 3440 nM
IC50 (PC-3): 2090 nM
IC50 (Jurkat): 1210 nM

O=C1C(=O)N(Cc2cccc3ccccc23)c2c(Br)cc(Br)cc21
IC50 (MDA-MB-231): 2490 nM
IC50 (U-937): 190 nM
IC50 (HCT-116): 1150 nM
IC50 [1]: 12000 nM
IC50 (MCF7): 7710 nM
IC50 [2]: 4710 nM
IC50 (A-375): 3950 nM
IC50 (PC-3): 1440 nM
IC50 (Jurkat): 910 nM

COc1cccc(C(=O)CN2C(=O)C(=O)c3cc(Br)cc(Br)c32)c1
IC50 (U-937): 4700 nM

COc1ccc(C(=O)CN2C(=O)C(=O)c3cc(Br)cc(Br)c32)cc1
IC50 (U-937): 5320 nM

CC[C@]1(O)C[C@@H]2CN(CCc3c([nH]c4ccccc34)[C@@](C(=O)OC)(c3cc4c(cc3OC)N(C)[C@H]3[C@@](O)(C(=O)OC)[C@H](OC(C)=O)[C@]5(CC)C=CCN6CC[C@]43[C@@H]65)C2)C1 [VINBLASTINE]
IC50 [1]: 1660 nM
IC50 [2]: 950 nM
